Values after ≈ are worked out from the molar mass of the structure shown.
Assays:
Aspergillus ochraceus [1] = assay: Ratio of bifonazole to compound for Aspergillus ochraceus ATCC 12066; assay type: functional
Aspergillus ochraceus [2] = assay: Ratio of ketoconazole to compound for Aspergillus ochraceus ATCC 12066; assay type: functional
Candida albicans [3] = assay: Antifungal activity against Candida albicans isolated from human after 72 hrs by serial dilution technique; assay type: functional
Method in brief: (§1)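 Modified microdilution in 96-well plates. Fungi were kept on malt agar at 4 °C. Spores were washed off in sterile 0.85% saline with 0.1% Tween 80. Compounds were dissolved at 1 mg/ml in 5% DMSO with 0.1% Tween 80 and added to malt broth with inoculum. Plates were shaken at 160 rpm for 72 h at 28 °C. Duplicate, repeated three times.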

Aspergillus ochraceus [4] = assay: Antifungal activity against Aspergillus ochraceus ATCC 12066 after 72 hrs by serial dilution technique; assay type: functional; conditions: ATCC 12066, 72 h; method in brief: as §1
Aspergillus fumigatus [5] = assay: Antifungal activity against Aspergillus fumigatus isolated from human incubated for 72 hrs followed by serial sub-cultivation for 72 hrs by serial dilution technique; assay type: functional
Method in brief: (§2)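 MFC: material from 72 h malt broth microdilution wells was serially sub-cultured into fresh broth plates and incubated a further 72 h at 28 °C. Fungicidal concentration is taken from growth after sub-culture. Duplicate, repeated three times.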

Aspergillus ochraceus [6] = assay: Antifungal activity against Aspergillus ochraceus after 72 hrs by serial dilution technique
Listeria monocytogenes [7] = assay: Antibacterial activity against Listeria monocytogenes NCTC 7973 after 24 hrs by microdilution method; assay type: functional; conditions: NCTC 7973, 24 h
Method in brief: (§3)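 Broth microdilution in 96-well plates. Bacterial suspensions were adjusted in sterile saline to 1.0 × 10⁵ CFU/ml, prepared daily and kept at 4 °C. Compound was added to LB broth with 1.0 × 10⁴ CFU per well and shaken at 160 rpm for 24 h at […] (so in the source). MIC is the lowest concentration with no visible growth under a binocular microscope. OD655 was also read. Duplicate, repeated three times.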

Talaromyces funiculosus [8] = assay: Ratio of bifonazole to compound for Penicillium funiculosum ATCC 36839; assay type: functional
Penicillium ochrochloron [9] = assay: Ratio of bifonazole to compound for Penicillium ochrochloron ATCC 9112; assay type: functional
Bacillus cereus [10] = assay: Antibacterial activity against clinical isolate of Bacillus cereus incubated for 24 hrs followed by serial sub-cultivation for 24 hrs by microdilution; assay type: functional
Method in brief: (§4)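 MBC: after the 24 h LB broth microdilution (1.0 × 10⁴ CFU per well, 160 rpm), wells were serially sub-cultured into fresh broth plates and incubated a further 24 h. MBC is the lowest concentration with no visible growth, taken as 99.5% killing of the original inoculum. Duplicate, repeated three times.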

Pseudomonas aeruginosa [11] = assay: Ratio of ampicillin MIC to compound MIC for Pseudomonas aeruginosa ATCC 27853; assay type: functional
Talaromyces funiculosus [12] = assay: Antifungal activity against Penicillium funiculosum ATCC 36839 incubated for 72 hrs followed by serial sub-cultivation for 72 hrs by serial dilution technique; assay type: functional; conditions: ATCC 36839, 72 h; method in brief: as §2
Trichoderma viride [13] = assay: Antifungal activity against Trichoderma viride IAM 5061 incubated for 72 hrs followed by serial sub-cultivation for 72 hrs by serial dilution technique; assay type: functional; conditions: IAM 5061, 72 h; method in brief: as §2
Listeria monocytogenes [14] = assay: Antibacterial activity against Listeria monocytogenes NCTC 7973 incubated for 24 hrs followed by serial sub-cultivation for 24 hrs by microdilution; assay type: functional; conditions: NCTC 7973, 24 h; method in brief: as §4
Aspergillus flavus [15] = assay: Antifungal activity against Aspergillus flavus ATCC 9643 incubated for 72 hrs followed by serial sub-cultivation for 72 hrs by serial dilution technique; assay type: functional; conditions: ATCC 9643, 72 h; method in brief: as §2
Trichoderma viride [16] = assay: Antifungal activity against Trichoderma viride IAM 5061 after 72 hrs by serial dilution technique; assay type: functional; conditions: IAM 5061, 72 h; method in brief: as §1
Staphylococcus aureus [17] = assay: Antibacterial activity against Staphylococcus aureus ATCC 6538 incubated for 24 hrs followed by serial sub-cultivation for 24 hrs by microdilution method; assay type: functional; conditions: ATCC 6538, 24 h; method in brief: as §4
Enterococcus faecalis [18] = assay: Antibacterial activity against Enterococcus faecalis isolated from human after 24 hrs by microdilution method; assay type: functional; method in brief: as §3
Staphylococcus aureus [19] = assay: Antibacterial activity against Staphylococcus aureus ATCC 6538 after 24 hrs by microdilution method; assay type: functional; conditions: ATCC 6538, 24 h; method in brief: as §3
Penicillium ochrochloron [20] = assay: Antifungal activity against Penicillium ochrochloron ATCC 9112 after 72 hrs by serial dilution technique; assay type: functional; conditions: ATCC 9112, 72 h; method in brief: as §1
Micrococcus flavus [21] = assay: Antibacterial activity against Micrococcus flavus ATCC 10240 incubated for 24 hrs followed by serial sub-cultivation for 24 hrs by microdilution; assay type: functional; conditions: ATCC 10240, 24 h; method in brief: as §4
Aspergillus flavus [22] = assay: Antifungal activity against Aspergillus flavus ATCC 9643 after 72 hrs by serial dilution technique; assay type: functional; conditions: ATCC 9643, 72 h; method in brief: as §1
Aspergillus niger [23] = assay: Antifungal activity against Aspergillus niger ATCC 6275 after 72 hrs by serial dilution technique; assay type: functional; conditions: ATCC 6275, 72 h; method in brief: as §1
Salmonella typhimurium [24] = assay: Antibacterial activity against Salmonella Typhimurium ATCC 13311 incubated for 24 hrs followed by serial sub-cultivation for 24 hrs by microdilution; assay type: functional, Salmonella enterica subsp. enterica serovar Typhimurium; conditions: Salmonella enterica, ATCC 13311, 24 h; method in brief: as §4
Candida albicans [25] = assay: Antifungal activity against Candida albicans isolated from human incubated for 72 hrs followed by serial sub-cultivation for 72 hrs by serial dilution technique; assay type: functional; method in brief: as §2
Aspergillus fumigatus [26] = assay: Ratio of ketoconazole to compound for Aspergillus fumigatus isolated from human; assay type: functional
Talaromyces funiculosus [27] = assay: Antifungal activity against Penicillium funiculosum ATCC 36839 after 72 hrs by serial dilution technique; assay type: functional; conditions: ATCC 36839, 72 h; method in brief: as §1
Penicillium ochrochloron [28] = assay: Antifungal activity against Penicillium ochrochloron ATCC 9112 incubated for 72 hrs followed by serial sub-cultivation for 72 hrs by serial dilution technique; assay type: functional; conditions: ATCC 9112, 72 h; method in brief: as §2
Candida albicans [29] = assay: Ratio of ketoconazole to compound for Candida albicans isolated from human; assay type: functional
Penicillium ochrochloron [30] = assay: Ratio of ketoconazole to compound for Penicillium ochrochloron ATCC 9112; assay type: functional
Pseudomonas aeruginosa [31] = assay: Antibacterial activity against Pseudomonas aeruginosa ATCC 27853 after 24 hrs by microdilution method; assay type: functional; conditions: ATCC 27853, 24 h; method in brief: as §3
Aspergillus niger [32] = assay: Ratio of bifonazole to compound for Aspergillus niger ATCC 6275; assay type: functional
Enterococcus faecalis [33] = assay: Antibacterial activity against Enterococcus faecalis isolated from human incubated for 24 hrs followed by serial sub-cultivation for 24 hrs by microdilution; assay type: functional; method in brief: as §4
Candida albicans [34] = assay: Ratio of bifonazole to compound for Candida albicans isolated from human; assay type: functional
Salmonella typhimurium [35] = assay: Antibacterial activity against Salmonella Typhimurium ATCC 13311 after 24 hrs by microdilution method; assay type: functional, Salmonella enterica subsp. enterica serovar Typhimurium; conditions: Salmonella enterica, ATCC 13311, 24 h; method in brief: as §3
Escherichia coli [36] = assay: Antibacterial activity against Escherichia coli ATCC 35210 incubated for 24 hrs followed by serial sub-cultivation for 24 hrs by microdilution; assay type: functional; conditions: ATCC 35210, 24 h; method in brief: as §4
Bacillus cereus [37] = assay: Antibacterial activity against clinical isolate of Bacillus cereus after 24 hrs by microdilution method; assay type: functional; method in brief: as §3
Trichoderma viride [38] = assay: Ratio of bifonazole to compound for Trichoderma viride IAM 5061; assay type: functional
Aspergillus niger [39] = assay: Antifungal activity against Aspergillus niger ATCC 6275 incubated for 72 hrs followed by serial sub-cultivation for 72 hrs by serial dilution technique; assay type: functional; conditions: ATCC 6275, 72 h; method in brief: as §2
Pseudomonas aeruginosa [40] = assay: Antibacterial activity against Pseudomonas aeruginosa ATCC 27853 incubated for 24 hrs followed by serial sub-cultivation for 24 hrs by microdilution; assay type: functional; conditions: ATCC 27853, 24 h; method in brief: as §4
Escherichia coli [41] = assay: Antibacterial activity against Escherichia coli ATCC 35210 after 24 hrs by microdilution method; assay type: functional; conditions: ATCC 35210, 24 h; method in brief: as §3
Aspergillus ochraceus [42] = assay: Antifungal activity against Aspergillus ochraceus ATCC 12066 incubated for 72 hrs followed by serial sub-cultivation for 72 hrs by serial dilution technique; assay type: functional; conditions: ATCC 12066, 72 h; method in brief: as §2
Micrococcus flavus [43] = assay: Antibacterial activity against Micrococcus flavus ATCC 10240 after 24 hrs by microdilution method; assay type: functional; conditions: ATCC 10240, 24 h; method in brief: as §3

Compound: CNc1nc(C)c(C(=O)/C=C/c2ccc(F)cc2)s1
- Ratio (Aspergillus ochraceus [1]): 10
- Ratio (Aspergillus ochraceus [2]): 10
- MIC (Candida albicans [3]): 72.5 µM (≈ 20 µg/mL)
- MIC (Aspergillus ochraceus [4]): 36.2 µM (≈ 10 µg/mL)
- MFC (Aspergillus fumigatus [5]): 72.5 µM (≈ 20 µg/mL)
- MIC (Aspergillus ochraceus [6]): 36.2 µM (≈ 10 µg/mL)
- MIC (Listeria monocytogenes [7]): 90.6 µM (≈ 25 µg/mL)
- Ratio (Talaromyces funiculosus [8]): 10
- Ratio (Penicillium ochrochloron [9]): 10
- MBC (Bacillus cereus [10]): 54.3 µM (≈ 15 µg/mL)
- Ratio (Pseudomonas aeruginosa [11]): 10
- MFC (Talaromyces funiculosus [12]): 72.5 µM (≈ 20 µg/mL)
- MFC (Trichoderma viride [13]): 90.6 µM (≈ 25 µg/mL)
- MBC (Listeria monocytogenes [14]): 90.6 µM (≈ 25 µg/mL)
- MFC (Aspergillus flavus [15]): 90.6 µM (≈ 25 µg/mL)
- MIC (Trichoderma viride [16]): 72.5 µM (≈ 20 µg/mL)
- MBC (Staphylococcus aureus [17]): 72.5 µM (≈ 20 µg/mL)
- MIC (Enterococcus faecalis [18]): 54.3 µM (≈ 15 µg/mL)
- MIC (Staphylococcus aureus [19]): 72.5 µM (≈ 20 µg/mL)
- MIC (Penicillium ochrochloron [20]): 36.2 µM (≈ 10 µg/mL)
- MBC (Micrococcus flavus [21]): 72.5 µM (≈ 20 µg/mL)
- MIC (Aspergillus flavus [22]): 36.2 µM (≈ 10 µg/mL)
- MIC (Aspergillus niger [23]): 36.2 µM (≈ 10 µg/mL)
- MBC (Salmonella typhimurium [24]): 72.5 µM (≈ 20 µg/mL)
- MFC (Candida albicans [25]): 90.6 µM (≈ 25 µg/mL)
- Ratio (Aspergillus fumigatus [26]): 10
- MIC (Talaromyces funiculosus [27]): 36.2 µM (≈ 10 µg/mL)
- MFC (Penicillium ochrochloron [28]): 72.5 µM (≈ 20 µg/mL)
- Ratio (Candida albicans [29]): 10
- Ratio (Penicillium ochrochloron [30]): 10
- MIC (Pseudomonas aeruginosa [31]): 72.5 µM (≈ 20 µg/mL)
- Ratio (Aspergillus niger [32]): 10
- MBC (Enterococcus faecalis [33]): 72.5 µM (≈ 20 µg/mL)
- Ratio (Candida albicans [34]): 10
- MIC (Salmonella typhimurium [35]): 54.3 µM (≈ 15 µg/mL)
- MBC (Escherichia coli [36]): 72.5 µM (≈ 20 µg/mL)
- MIC (Bacillus cereus [37]): 36.2 µM (≈ 10 µg/mL)
- Ratio (Trichoderma viride [38]): 10
- MFC (Aspergillus niger [39]): 72.5 µM (≈ 20 µg/mL)
- MBC (Pseudomonas aeruginosa [40]): 111 µM (≈ 30.6 µg/mL)
- MIC (Escherichia coli [41]): 54.3 µM (≈ 15 µg/mL)
- MFC (Aspergillus ochraceus [42]): 72.5 µM (≈ 20 µg/mL)
- MIC (Micrococcus flavus [43]): 32.6 µM (≈ 9.01 µg/mL)
